Test results as given in ChEMBL document CHEMBL2069191, “Antitrypanosomal and antioxidant properties of 4-hydroxycoumarins derivatives” (2012).
Active and inactive are the calls of the source. The rule behind the calls is not given here.

Experiments:
Format in all cases: functional
[1] = Antioxidant activity assessed as inhibition of hydroxyl radical production at 1 mM after 5 mins by ESR spectrophotometry
In short: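 Hydroxyl radical generated in N,N-dimethylformamide with NaOH (3 mM final), DMPO spin trap (30 mM final) and 30% hydrogen peroxide. Compounds at 1 mM final. EPR spectrum recorded after 5 min of reaction, with % scavenging derived from it.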

[2] = Antioxidant activity against APPH radical assessed as trolox equivalent incubated for 15 mins prior to APPH addition measured every 1 min by 120 mins by fluorescein-based ORAC method
In short: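 Peroxyl-radical scavenging by ORAC-FL. Fluorescein (40 nM final) and compound in methanol (0.3–2 M range, as printed) in 75 mM sodium phosphate buffer pH 7.4. Preincubated 15 min at 37 °C, then AAPH (18 mM final) added. Fluorescence read at ex 485/em 528 nm every 1 min for 120 min. Area under the decay curve calculated, expressed relative to trolox. Means SD.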

Trypanosoma cruzi = assay: Antitrypanosomal activity against trypomastigote stage of Trypanosoma cruzi Dm28c at 10 umol/L after 24 hrs by MTT assay
In short: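 Parasites at 10⁷ per mL exposed to compound in DMSO ([…] final as printed, DMSO below 0.1% v/v) for 24 h at 37 °C. Nifurtimox served as positive control. Colorimetric read-out of viable parasites by absorbance at 570 nm.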

Row | Structure (SMILES) | inhibition [1] [%] | Activity [2] [equiv] | Activity (Trypanosoma cruzi)
1 | O=c1oc2ccc(Cl)cc2c(O)c1-c1cccc(O)c1 | 100 | 7.7 | inactive
2 | Cc1ccc(-c2c(O)c3ccccc3oc2=O)cc1 | 34.6 | 6.5 | 16.7%
3 | O=c1cc(O)c2ccccc2o1 | 61.9 | 4.2 | inactive
4 | COc1ccc(-c2c(O)c3ccccc3oc2=O)cc1 | 46.3 | 5.7 | 1.6%
5 | Oc1cc(O)c2c(c1)OC(c1ccc(O)c(O)c1)C(O)C2 (centres undefined) | – | 6.76 | –
6 | O=c1oc2ccccc2c(O)c1-c1ccccc1 | 45.1 | 4.4 | 21.1%
7 | CC1CS(=O)(=O)CCN1/N=C/c1ccc([N+](=O)[O-])o1 (centres undefined) [NIFURTIMOX] | – | – | 52.5%
8 | O=c1oc2ccccc2c(O)c1-c1ccc(Cl)cc1 | 31.3 | 3.9 | 30.7%
9 | O=c1c(O)c(-c2ccc(O)c(O)c2)oc2cc(O)cc(O)c12 | – | 7.28 | –
10 | O=c1oc2ccccc2c(O)c1-c1cccc(O)c1 | 40.2 | 4.9 | 3.9%
